TMEM16A inh: mouse TMEM16A channel inhibition, primary screen. normalized B-score (activity score, 25-100; higher = stronger inhibition) at 10 µM. Q8BHY3. 1.2% of 310,000 active. HEK293 TMEM16A/YFP iodide influx fluorescence, ionomycin. AID 588511;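 active = ratio plate-corrected score three or more library SD toward inhibition, starting fluorescence score within five deviations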;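 also: score derived from kinetic fluorescence span divided by baseline fluorescence per well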
TAAR1 ag: agonists of human TAAR1. Q96RJ0. CHO RD-HGA16 TAAR1, Fluo-8 calcium fluorescence; vehicle wells 0%, saturating PEA agonist 100%. activation, % at 3 µM. 0.99% of 360,000 active;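 active = activation above the mean activation of all test compounds in the run plus 3 SD, cut at about 38% in these data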
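Test system: RD-HGA16 (CHO) cells co-expressing Gα16 and hTAAR1; dosing: one-point dosing at 3 µM (nominal); timing: 17-24 h seeding, 75 min 37 °C dye, 30 min RT; signal: kinetic Fluo-8 calcium fluorescence; read-out basis: % activation relative to PEA EC100 response; controls: DMSO and PEA EC100; replicates: n 1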
CRFR2-BP ag: CRF-BP/CRF-R2 complex agonism | HEK293 CRF-R2/CRF-BP, calcium dye fluorescence (FLIPR); percent of saturating CRF peptide response | activation, % at 13.2 µM | 0.46% of 350,000 active | AID 588473;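 active = activation of at least 50%, plus an integration ratio under a set limit after plate pattern correction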;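 also: plate controls were neutral control wells without compound for no effect and CRF at EC100 for full effect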
CRFBP-R2 block: CRF-BP/CRF-R2 complex antagonism; HEK293 CRF-R2/CRF-BP, CRF-induced calcium fluorescence; 0.59% of 350,000 active; AID 588475; inhibition, % at 11.8 µM;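 active = inhibition of the ligand-induced calcium signal above about 50% at the single tested concentration, limit read from the data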
TAAR1 antagonist: human TAAR1 antagonism | Q96RJ0 | CHO RD-HGA16 TAAR1, Fluo-8 calcium fluorescence, antagonist | inhibition, % at 3 µM | 1.5% of 360,000 active | AID 624466;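 active = inhibition above a per-plate cutoff, the mean inhibition of test compounds on that plate plus 3 SD, cut at about 49% in these data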;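 also: 0% = DMSO plus EC80 beta-PEA response and 100% = DMSO alone without agonist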
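System: RD-HGA16 CHO cells with stable hTAAR1 and Gα16 | Probe or stimulus: EC80 β-phenethylamine stimulus | Dosing: 3 µM, single point | Times: Dye loading 75 min at 37 °C, then 30 min room temperature | Measured by: Fluo-8 calcium-sensitive fluorescence | Read-out basis: % inhibition of agonist calcium response | Replicates: n of 1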
ANO1 activ: mouse TMEM16A channel activation, primary screen; Q8BHY3; HEK293 TMEM16A/YFP-H148Q/I152L, iodide quench fluorescence; stronger effect = lower value; B-score at 10 µM; 0.3% of 340,000 active;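 active = fluorescence-ratio B-score plate-corrected deviation score at least 3 library SD below zero, with starting fluorescence score within 5 deviations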;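 also: channel opened by trigger with iodide after compound preincubation; score built on the fluorescence ratio of max minus min over baseline; more negative score means more quench and so TMEM16A activation or potentiation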
The depositor's hits bear a star. Compounds with a hit are over-represented: about 3.9% of the library has one in this group of screens.

Screening CN(C)CCN(Cc1cccs1)S(=O)(=O)c1csc(C(N)=O)c1 returned TMEM16A inh inactive, TAAR1 ag 0, CRFR2-BP ag -1, CRFBP-R2 block 9, TAAR1 antagonist -4 and ANO1 activ inactive.
Screening COC(=O)[C@]12CCCCC=C1N(CCC1=CCCCC1)C(=O)[C@H](CC(=O)NCCc1ccccc1OC)C2 returned TAAR1 ag 34 and TAAR1 antagonist 40.
CCc1ccccc1NC(=O)c1cc(=O)c2ccccc2o1 was read as TMEM16A inh inactive, TAAR1 ag 8, CRFR2-BP ag -2, CRFBP-R2 block -5, TAAR1 antagonist 2 and ANO1 activ inactive.
For CN(Cc1cccc(F)c1)C(=O)CNS(=O)(=O)c1ccc2ccccc2c1 the results were TMEM16A inh inactive, TAAR1 ag 6, CRFR2-BP ag 0, CRFBP-R2 block -1, TAAR1 antagonist -9 and ANO1 activ inactive.
Cc1cnc(-c2nc3ccccc3n2C(C)C(=O)Nc2c(C)cccc2C)cn1 (configuration not stated) was read as TAAR1 ag 2 and TAAR1 antagonist -18.
`Cc1ccc(C(C)(C)C)cc1S(=O)(=O)Nc1cccc(C(=O)N2CCN(c3ccccn3)CC2)c1` gave TAAR1 ag 15, CRFR2-BP ag 8, CRFBP-R2 block -31, TAAR1 antagonist 61* and ANO1 activ inactive.
`CCOc1cc(CNS(=O)(=O)c2ccc3c(c2)CC(=O)N3C)cc(OCC)c1OCC` gave TMEM16A inh inactive, TAAR1 ag 3, CRFR2-BP ag 1, CRFBP-R2 block -2, TAAR1 antagonist -17 and ANO1 activ -5.2*.
Screening CCOC(=O)Cn1ccc(NC(=O)COc2ccc(F)cc2F)n1 returned TMEM16A inh inactive, TAAR1 ag 1, CRFR2-BP ag 0, CRFBP-R2 block -4, TAAR1 antagonist -10 and ANO1 activ inactive.
Screening CCc1cc(=O)oc2cc(C)c(CN3CCCC3)c(O)c12 returned TMEM16A inh inactive, TAAR1 ag 2, CRFR2-BP ag 5, CRFBP-R2 block -8, TAAR1 antagonist -13 and ANO1 activ inactive.
For CCOC(=O)C(Cc1ccccc1)NC(=O)CCc1nnc2ccc(N3CCCC3)nn12 (configuration not stated) the results were TMEM16A inh inactive, TAAR1 ag 1, CRFR2-BP ag 0, CRFBP-R2 block 58*, TAAR1 antagonist -11 and ANO1 activ inactive.
Screening Cc1cc(C)c2nc(-c3ccccn3)cc(C(=O)Nc3ccc(S(=O)(=O)Nc4cc(C)on4)cc3)c2c1 returned TMEM16A inh 25*, TAAR1 ag 5, CRFR2-BP ag -2, CRFBP-R2 block 30, TAAR1 antagonist 0 and ANO1 activ inactive.
For CCOC(=O)c1c(C)[nH]c(C(=O)COC(=O)C2CC(=O)N(Cc3ccccc3)C2)c1C (configuration not stated) the results were TMEM16A inh inactive, TAAR1 ag 9, CRFR2-BP ag 0, CRFBP-R2 block -7, TAAR1 antagonist 8 and ANO1 activ inactive.
For CCN1C(=NCC2CC2)N[C@@H](c2cccc(C(F)(F)F)c2)C(C(=O)OC)=C1C the results were TMEM16A inh inactive, CRFR2-BP ag 7, CRFBP-R2 block -12 and ANO1 activ inactive.
Screening O=c1[nH]c2ccccc2nc1Cc1ccc([N+](=O)[O-])cc1 returned TMEM16A inh inactive, TAAR1 ag -2, CRFR2-BP ag 3, CRFBP-R2 block -8, TAAR1 antagonist -5 and ANO1 activ inactive.
Cc1ccn(C(=O)c2ccc(NC(=O)C3CCCCC3)cc2)n1 was read as TMEM16A inh inactive, TAAR1 ag 15, CRFR2-BP ag -4, CRFBP-R2 block 54*, TAAR1 antagonist 4 and ANO1 activ inactive.
COc1ccc(-c2nc(N3CCN(C)CC3)sc2-c2ccc(OC)cc2)cc1 was read as TMEM16A inh inactive, TAAR1 ag 10, CRFR2-BP ag 0, CRFBP-R2 block -24, TAAR1 antagonist -7 and ANO1 activ inactive.
Screening c1ccc(CNc2nc(NCc3ccccc3)c3sccc3n2)cc1 returned TAAR1 ag 74* and TAAR1 antagonist 104*.
Screening COc1ccc(C(=O)NCC(=O)N/N=C/C=C/c2ccccc2)cc1OC returned TMEM16A inh inactive, TAAR1 ag 15, CRFR2-BP ag -2, CRFBP-R2 block 0, TAAR1 antagonist 10 and ANO1 activ inactive.
For O=C(Nc1ccc(-c2nc3ccc(NC(=O)c4cccs4)cc3[nH]2)cc1)c1cccs1 the results were TMEM16A inh inactive, TAAR1 ag 5, CRFR2-BP ag -1, CRFBP-R2 block 32, TAAR1 antagonist 61* and ANO1 activ inactive.
For CC1(C)CC(=O)C(C(=O)C2CCN(S(=O)(=O)c3ccccc3)CC2)C(=O)C1 the results were TMEM16A inh inactive, TAAR1 ag 3, CRFR2-BP ag -1, CRFBP-R2 block 0, TAAR1 antagonist 10 and ANO1 activ inactive.
For CN(CC1CCCO1)S(=O)(=O)c1ccc(C(=O)Nc2nc(-c3ccccn3)cs2)cc1 (configuration not stated) the results were TMEM16A inh 25*, CRFR2-BP ag 4, CRFBP-R2 block -24 and ANO1 activ inactive.
For CCCOc1ccc(C(=O)N2CCN(c3ccc(NC(=O)CC)cc3Cl)CC2)cc1 the results were TMEM16A inh inactive, TAAR1 ag 15, CRFR2-BP ag -2, CRFBP-R2 block 62*, TAAR1 antagonist 32 and ANO1 activ inactive.
COc1ccc(OCC(=O)N2CCC(n3nccc3NC(=O)C3CC3)CC2)cc1 was read as TMEM16A inh inactive, TAAR1 ag 1, CRFR2-BP ag 0, CRFBP-R2 block 9, TAAR1 antagonist -8 and ANO1 activ inactive.
Screening Cc1cccc(NS(=O)(=O)c2cccc(C(=O)N3CCN(c4ccccn4)CC3)c2)c1 returned TMEM16A inh inactive, TAAR1 ag 7, CRFR2-BP ag -2, CRFBP-R2 block 115*, TAAR1 antagonist 32 and ANO1 activ inactive.
NCCCCCc1cn(CC(=O)NCCCCCCCCCCC(=O)N2CCNCC2)nn1 was read as TMEM16A inh inactive, TAAR1 ag 4, CRFR2-BP ag -2, CRFBP-R2 block -8, TAAR1 antagonist 22 and ANO1 activ inactive.
`CCCCCN(C(=O)CCC(=O)OCc1ccc(C(C)C)cc1)c1c(N)n(CCCC)c(=O)[nH]c1=O` gave TMEM16A inh inactive, TAAR1 ag 1, CRFR2-BP ag -2, CRFBP-R2 block 2, TAAR1 antagonist -3 and ANO1 activ inactive.
Screening Cc1nc(SCC(=O)N(C)Cc2ccco2)c2c(C)c(C)sc2n1 returned TMEM16A inh inactive, TAAR1 ag 7, CRFR2-BP ag 5, CRFBP-R2 block -35, TAAR1 antagonist 9 and ANO1 activ inactive.
